# Bioassay records: PubChem, several laboratories
# NALP3 yeast inh: NALP3 inhibition in yeast | hit rate 0.39% among 330,000 | Yeast reconstituted NLRP3/ASC/caspase-1, beta-gal luminescence, 24 h | AID 2825 | inhibition, % at 10 µM;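 active means inhibition of 50% or more; inactive means inhibition below 50%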;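 further: plate controls were induced DMSO wells for no effect and uninduced yeast grown without galactose for full effect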
# CSC inhib: blocks cancer stem cells; hit rate 1.1% among 300,000; cancer stem cell-like cells viability, luminescence; inhibition, % at 7.5 µM; in the data active means inhibition above about 75%; tested in HMLE shEcad cells
# Calb FLC: C. albicans growth modulation with fluconazole; C. albicans CaCi-2 + fluconazole, Alamar Blue growth, 48 h; growth inhibition, % (test concentration not listed); hit rate 0.57% among 300,000;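 active means growth inhibition above about 58% in most replicates, limit read from the data, passing the limit was not always enough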;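 further: all wells also contain fluconazole at 8 µg/ml as a sub-toxic cotreatment; 0% = median of DMSO wells and 100% = median of geldanamycin control wells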
# Mdm2 MdmX PPI: human Mdm2/MdmX binding inhibition. hit rate 3% among 330,000. SaOS-2 split-luciferase Mdm2/MdmX complementation, luminescence. inhibition, % at 8 µM. O15151+Q00987;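 active means inhibition of at least 50% at 8 µM in the primary screen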
# Target sequence (O15151 whole entry, looked up): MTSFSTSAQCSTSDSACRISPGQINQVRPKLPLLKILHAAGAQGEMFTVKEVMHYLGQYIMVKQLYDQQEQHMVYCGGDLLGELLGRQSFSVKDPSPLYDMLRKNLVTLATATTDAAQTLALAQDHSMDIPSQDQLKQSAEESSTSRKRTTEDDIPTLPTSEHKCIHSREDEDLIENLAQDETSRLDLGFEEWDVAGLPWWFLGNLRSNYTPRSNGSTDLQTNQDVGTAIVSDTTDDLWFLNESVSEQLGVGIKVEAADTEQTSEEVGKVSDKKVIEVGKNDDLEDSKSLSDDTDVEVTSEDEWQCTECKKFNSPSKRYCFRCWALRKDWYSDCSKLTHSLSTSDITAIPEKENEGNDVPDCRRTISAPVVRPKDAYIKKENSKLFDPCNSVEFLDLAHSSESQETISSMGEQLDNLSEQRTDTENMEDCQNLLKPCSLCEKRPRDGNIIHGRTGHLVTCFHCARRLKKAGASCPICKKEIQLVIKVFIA
# Target sequence (Q00987 whole entry, looked up): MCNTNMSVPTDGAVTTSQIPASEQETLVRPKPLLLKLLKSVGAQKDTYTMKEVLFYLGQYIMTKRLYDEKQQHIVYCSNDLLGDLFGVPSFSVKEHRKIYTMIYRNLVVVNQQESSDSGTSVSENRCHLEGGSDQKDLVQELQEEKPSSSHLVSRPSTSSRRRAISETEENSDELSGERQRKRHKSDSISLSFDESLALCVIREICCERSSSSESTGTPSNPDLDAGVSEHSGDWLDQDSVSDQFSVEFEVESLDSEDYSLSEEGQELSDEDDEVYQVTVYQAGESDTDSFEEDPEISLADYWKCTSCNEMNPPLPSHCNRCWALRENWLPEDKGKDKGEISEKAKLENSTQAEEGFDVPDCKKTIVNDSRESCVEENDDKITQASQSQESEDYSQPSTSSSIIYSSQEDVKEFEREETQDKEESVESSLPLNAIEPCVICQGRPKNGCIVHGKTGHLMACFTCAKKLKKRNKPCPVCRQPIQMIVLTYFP
# T cruzi repl: blocks replication of Trypanosoma cruzi; T. cruzi beta-gal in NIH3T3, luminescence, 90 h; inhibition, % (test concentration not listed); hit rate 1.4% among 300,000;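 active means mean inhibition across valid replicates above about 55%, limit read from the data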;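 further: signal also drops with host cell toxicity which is not excluded here; 0% = plate median of DMSO wells and 100% = zero luminescence signal; higher percent means less beta-gal luminescence so fewer parasites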
#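 Assay system: NIH/3T3 fibroblasts plus reporter T. cruzi. Amount: NIH/3T3 cells, 5,000 per well. Buffer or medium: DMEM, 2% fetal bovine serum. Doses: compound pinned at 50 nL/well, DMSO. Schedule: ≥90 h infection period, 3 h prior cell attachment. Signal: luminescent β-galactosidase signal after 60 min lysis. Read-out: parasite load inhibition, %.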
# Beta apoptosis: beta cell apoptosis inhibition; INS-1E cytokine-induced death, ATP luminescence, 48 h; percent of positive-control rescue, neutral wells zero; protection from apoptosis, % (no concentration beside the values); hit rate 0.8% among 300,000;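 active means Every replicate reaches about 75%, or at least half do and their mean reaches it too, limit read from the data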;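 further: 0% = cytokine-treated negative control wells and 100% = positive control rescue; higher means more ATP so stronger rescue from cytokine killing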
# NALP3 confirm: confirmation of NALP3 inhibitors in yeast; shares compounds with NALP3 yeast inh; yeast expressing human NALP3, luminescence; inhibition, % at 10 µM; hit rate 81% among 1,300; in the data active means inhibition above about 48%
# Casp1-ASC yeast: active in yeast caspase-1-ASC counter-screen for NALP3 inhibitors; hit rate 66% among 1,000; shares compounds with NALP3 yeast inh; inhibition, % at 10 µM; yeast expressing Caspase-1-ASC, luminescence counter screen
# NALP3 retest: confirmation retest of NALP3 inhibitors in yeast; shares compounds with NALP3 yeast inh; inhibition, % at 10 µM; AID 488794; yeast expressing human NALP3, luminescence read-out; hit rate 53% among 1,000
# * marks the source's active call; other numbers are inactive results; ? = inconclusive; . = no result given. Shown are actives, neighbours in structure and some others; about 5.3% of the full set was active somewhere. Unless noted, no stated cut-off is given here; in the data, active means inhibition above about 50%; inactive means the rest.
SMILES,NALP3 yeast inh,CSC inhib,Calb FLC,Mdm2 MdmX PPI,T cruzi repl,Beta apoptosis,NALP3 confirm,Casp1-ASC yeast,NALP3 retest
Cc1nc(SCC(=O)NC2CCCC2)c2c(C)c(C)sc2n1,54.4*,-12.3,-4.2,17.3,3.5,-6.2,56.4*,38.5,29.4
COC(=O)c1sccc1NC(=O)c1ccc(Br)o1,52.6*,-2.9,-5.9,36.9,-8.2,-2.8,38.2,33.7,45.8
O=C(O)c1ccc(COc2cccc(CO)c2)cc1,-9.7,1.6,-2.3,1.1,-7.2,-5.2,.,.,.
O=C(OCC(=O)N1CCCC1=O)c1nc(Cl)ccc1Cl,2.3,-2.5,-3.0,-12.7,-2.1,1.1,.,.,.
COc1ccccc1OCCCc1c(C)n[nH]c1C,51.4*,-5.4,-6.8,15.0,-38.6,-3.9,88.2*,94.6*,80.8*
CCOC(=O)c1ccc2nc3c(cc2c1)CCS3,56.0*,6.9,10.5,-67.4,12.9,0.0,66.5*,65.7*,46.1
Cc1nnc(Sc2cc(C(=O)NCCCOC(C)C)c3ccccc3n2)s1,-8.0,19.0,-4.4,16.4,-9.0,0.1,.,.,.
COc1ccccc1NC(=O)Nc1cccc(C)n1,66.3*,4.4,-3.3,22.1,-6.3,-15.0,73.7*,55.4*,59.9*
Oc1ccc(Br)cc1/C=N/Nc1ncc(-c2ccccc2)cn1,22.9,34.1,-14.7,42.1,13.5,49.0,.,.,.
O=C(Nc1cccc(Cl)c1N1CCCC1)c1ccco1,-17.1,55.3,7.1,19.6,-8.3,-0.2,.,.,.
N#Cc1c(Sc2ncc(C(F)(F)F)cc2Cl)nsc1C/C=N\OCc1ccccc1Br,12.2,-25.5,0.0,23.5,-10.9,0.9,.,.,.
C[C@]12C(=O)N(c3ccccc3)C(=O)N1[C@@H]1c3ccccc3OC[C@@H]1[C@H]2c1ccccc1,-1.2,0.4,-15.6,8.2,0.8,3.2,.,.,.
Nc1c(Cl)c(Cl)nc(C(=O)OCC(=O)N2CCCC2=O)c1Cl,-0.2,-3.7,-2.5,-4.6,-8.0,.,.,.,.
COc1cccc(/C=C/c2ccncc2)c1OC,26.9,-3.9,1.3,-25.7,48.9,-4.1,.,.,.
CO/N=C/NC(=O)Cc1cn(-c2ncc(C(F)(F)F)cc2Cl)c2ccccc12,56.2*,-5.8,-6.2,13.3,11.3,1.8,63.5*,38.0,38.5
Cc1cc(C)nc(-n2nc(C)cc2NC(=O)c2cccc(S(=O)(=O)N(C)C)c2)n1,18.6,-15.0,4.0,13.6,-3.7,4.1,.,.,.
CCc1ccccc1NC(=O)c1cnn(-c2ccccc2)c1C,51.6*,-3.6,-10.8,10.2,4.0,-0.5,73.5*,60.8*,55.6*
Nc1ccc(Br)cc1-c1nc2ccccc2[nH]c1=O,53.9*,.,-34.7,3.8,19.8,101.9*,23.5,.,.
Oc1c(Cl)cc(Cl)cc1CNc1ccccn1,51.7*,.,4.2,32.3,2.6,.,67.2*,41.2,39.2
Oc1c(Cl)cc(Cl)c2cccnc12,.,.,?,.,43.1,.,.,.,.
C(=N\Nc1nc2ccccc2[nH]1)/c1ccc2c(c1)OCO2,.,.,-6.8,.,28.8,.,.,.,.
COc1cc(OC)cc(C(=O)Nc2cccc(NC(=O)c3cc(OC)cc(OC)c3)n2)c1,18.0,3.3,-0.7,11.2,-5.1,-0.7,.,.,.
CCN(CC)S(=O)(=O)c1ccc2nc(SC)sc2c1,75.3*,10.0,3.9,18.8,4.5,2.0,81.6*,73.3*,65.9*
COc1cc(Cl)c(S(=O)(=O)N2CCCC2)cc1Cl,66.4*,53.8,2.8,-3.8,-3.9,-1.7,70.1*,.,.
c1ccc(-c2nnc(N3CCN(c4ccccn4)CC3)c3ccccc23)cc1,-22.7,-0.5,0.5,30.7,36.4,13.7,.,.,.
SMILES,NALP3 yeast inh,CSC inhib,Calb FLC,Mdm2 MdmX PPI,T cruzi repl,Beta apoptosis,NALP3 confirm,Casp1-ASC yeast,NALP3 retest
CC1=C(C#N)C(c2ccc(O)cc2)C2=C(CCCC2=O)N1 (stereo not given),20.2,-10.1,9.7,-22.9,13.6,-2.8,.,.,.
O=C1CSC(=S)N1c1cccc(O)c1,92.4*,12.3,-9.7,4.5,-12.6,-10.5,93.1*,98.7*,95.8*
Cc1ccc(NC(=O)c2cc(-c3ccccc3)nn2-c2ccccc2)c(Br)c1,9.7,61.2,-5.6,12.6,17.9,-12.3,.,.,.
COc1cccc(OC)c1C(=O)Nc1nc(-c2ccccc2)cs1,16.4,16.1,-1.0,-1.5,-1.1,.,.,.,.
COc1cccc(CNC(=O)CCCCCNC(=O)N2CCn3c2nc2ccccc23)c1,0.0,5.6,5.9,7.2,-12.3,-1.7,.,.,.
Cc1ccc(C(=O)N2CCN(C(=O)c3ccco3)CC2)cc1NC(=O)c1ccco1,0.6,-2.0,-25.7,-4.6,-3.8,4.1,.,.,.
CC(C)c1cccc(C(C)C)c1OCCCCCN1CCOCC1,68.8*,22.6,-17.9,-13.1,13.3,-2.1,74.2*,78.2*,66.1*
COc1ccc(-c2cn3c4c(sc3n2)CCCC4)cc1,52.2*,-1.1,5.6,-84.8,31.4,-0.3,61.1*,49.2,45.0
Cc1cc(C)c(OCC(=O)Nc2ccc(S(=O)(=O)N3CCOCC3)cc2)c(C)c1,6.9,-8.1,4.4,42.7,-0.2,-3.9,.,.,.
O=C(CSc1ncn(-c2ccccc2)n1)Nc1ccc(Br)cn1,75.3*,-4.6,5.7,20.1,-0.9,-6.5,75.6*,69.3*,50.4*
O=C(COC(=O)C1(c2ccc(Cl)cc2)CCCC1)N1CCc2ccccc21,2.0,35.8,-2.6,-22.0,42.1,6.4,.,.,.
CCc1nc(SCC(=O)NNC(=O)c2ccc(OC)cc2)c2ccccc2n1,13.9,-14.4,36.4,8.2,14.7,-6.6,.,.,.
CCC(C(=O)OC)n1cnc2scc(-c3ccc(C)c(C)c3)c2c1=O (stereo not given),96.6*,-5.5,46.2,12.9,38.1,1.6,99.2*,99.1*,98.2*
O=C1/C(=C/c2ccccn2)SC(=S)N1c1ccc(O)cc1,69.5*,34.4,60.9,1.1,-35.7,-14.8,75.4*,56.2*,49.2
Cc1ccc(-c2csc(NC(=O)c3ccccc3F)c2C(=O)O)cc1,71.4*,12.8,0.9,-0.9,-26.1,5.6,85.8*,76.5*,63.5*
COc1ccc(CN(C)C(=O)c2[nH]c(C)c(C(C)=O)c2C)cc1F,8.4,0.7,10.4,10.7,-4.2,-5.2,.,.,.
O=C(CCN1C(=O)/C(=C\c2ccccc2)SC1=S)Nc1ccc(C(=O)O)cc1,10.6,9.1,-5.0,2.7,-7.0,-3.2,.,.,.
CC(C)(C)c1ccc(C(=O)N/N=C/c2cccc(Cl)c2)cc1,54.2*,52.4,9.3,-13.5,36.5,.,70.7*,54.5*,40.8
COc1cccc(C(=O)N/N=c2\oc3c(OC)cccc3cc2C(=O)NCc2ccccc2)c1,3.6,-10.4,-3.2,0.0,32.7,-3.0,.,.,.
